Results on six molecules are retold here after ChEMBL document CHEMBL4196138, “Antiproliferative Carvotacetones from Sphaeranthus africanus” (J Nat Prod, 2018).

One test has as its system U-251. Kind of test: Cytotoxicity against human U251 cells after 72 hrs by XTT assay. It is filed as functional, cell-based. The note with it: U-251, 72 h. Put shortly:
(§1)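 HCT-116 and U-251 cells grown in high-glucose DMEM with 4 mM L-glutamine, 10% FBS, and 1% penicillin/streptomycin at 37 °C in 5% CO2. 5000 cells/well were attached overnight, then treated 72 h (final DMSO 0.5%; vinblastine 0.01 μM as positive control). XTT was measured photometrically 1.5 h after addition. IC50 by four-parameter logistic fit; mean ± SEM of six independent experiments.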
(Tetrazolium dyes change colour on reduction, which living cells bring about.)

In another test the test system is MDA-MB-231. Kind of test: Cytotoxicity against human MDA-MB-231 cells after 72 hrs by XTT assay. The class given is functional, cell-based. As to conditions: MDA-MB-231, 72 h. A digest of the protocol: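 MDA-MB-231 breast cancer cells kept in RPMI 1640 with 2 mM L-glutamine, 10% FBS, and penicillin/streptomycin at 37 °C in 5% CO2. 5000 cells/well were grown overnight, then exposed 72 h to compounds (final DMSO 0.5%, vehicle control; vinblastine 0.01 μM as positive control). Photometric XTT readout after 1.5 h. Four-parameter logistic IC50; six independent experiments, mean ± SEM.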

Another test concerns HEK293. Kind of test: Cytotoxicity against HEK293 cells after 72 hrs by XTT assay. The note with it: Homo sapiens, HEK293, 72 h. It is filed as cell-based. Put shortly:
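HEK-293 cells in DMEM:Ham's F12 (1:1) with 2 mM L-glutamine, 10% FBS, and 1% penicillin/streptomycin at 37 °C in 5% CO2. 10 000 cells/well were treated 72 h with compounds from DMSO stocks (final DMSO 0.5%; vehicle controls). XTT plus electron coupling reagent was added and read photometrically. IC50 from a four-parameter logistic fit; mean ± SEM of six independent experiments.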

Another test has as its system CCRF-CEM. The test is described as follows: Cytotoxicity against human CCRF-CEM cells after 72 hrs by XTT assay. The class given is functional, cell-based. Put shortly: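 CCRF-CEM leukemia cells in RPMI 1640 with 2 mM L-glutamine, 10% FBS, and penicillin/streptomycin at 37 °C in 5% CO2. 10 000 cells/well were exposed 72 h to a concentration series (final DMSO 0.5%, vehicle control; vinblastine 0.01 μM as positive control). XTT was read photometrically after 4 h. Four-parameter logistic IC50; mean ± SEM, n = 6 independent experiments.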

The next test relates to HCT-116. Kind of test: Cytotoxicity against human HCT116 cells after 72 hrs by XTT assay. As to conditions: HCT-116, 72 h. It is filed as functional, cell-based. Put shortly:
as §1

Take `C/C=C(/C)C(=O)O[C@@H]1C=C(CO)C(=O)[C@@H](OC(=O)[C@]2(C)O[C@@H]2C)[C@@H]1C(C)C`: the IC50 (usually the concentration that gives 50% inhibition) was found to be 2900 nM in the test with U-251; 2000 nM with MDA-MB-231; 3000 nM with HEK293; 1200 nM in the test on CCRF-CEM; 2600 nM in the test on HCT-116.
As for `CC[C@]1(O)C[C@@H]2CN(CCc3c([nH]c4ccccc34)[C@@](C(=O)OC)(c3cc4c(cc3OC)N(C)[C@H]3[C@@](O)(C(=O)OC)[C@H](OC(C)=O)[C@]5(CC)C=CCN6CC[C@]43[C@@H]65)C2)C1` [VINBLASTINE], the IC50 in the test with HEK293 worked out at 27 nM; in the test with HCT-116, 8.7 nM.
For the molecule `C/C=C(/C)C(=O)O[C@@H]1C(=O)C(CO)=C[C@@H](OC(=O)/C(C)=C\C)[C@H]1C(C)C`, the IC50 was determined as 3000 nM with U-251; 1800 nM in the test with MDA-MB-231; 2500 nM in the test with HEK293; 800 nM in the test with CCRF-CEM; 3900 nM with HCT-116.
The like results for `C/C=C(/C)C(=O)O[C@@H]1C=C(CO)C(=O)[C@@H](O)[C@@H]1C(C)C` were, in that order, 4300 nM, 6500 nM, 5500 nM, 1500 nM and 9500 nM.
The corresponding values for `C/C=C(/C)C(=O)O[C@@H]1C=C(CO)C(=O)[C@@H](OC(=O)[C@](C)(O)[C@@H](C)Cl)[C@@H]1C(C)C` are 2100 nM, 1500 nM, 2800 nM, 600 nM and 2900 nM.
The corresponding values for `C/C=C(/C)C(=O)O[C@@H]1C(=O)C(CO)=C[C@@H](OC(=O)/C(C)=C/C)[C@H]1C(C)C` are 2100 nM, 2000 nM, 3000 nM, 1300 nM and 2500 nM.
